High-throughput results from PubChem BioAssay.
Myeloid diff 2: promotes myeloid progenitor differentiation | actives 1% (n = 360,000) | AID 624256 | calls only at 10 µM | ER-HoxA9 myeloid progenitors, lysozyme-GFP differentiation, flow cytometry;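 active means normalized GFP-positive differentiation at or above the plate's own cutoff, the solvent-only control mean plus 3 SD; inconclusive means no clear call, values can overlap the other calls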;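 further: cells exposed to compound for four days before flow analysis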
Cardio protect: protects H9c2 cardiomyocytes from peroxide injury | protection from H2O2 cell death, % at 20 µM | actives 0.63% (n = 360,000) | H2O2 injury protection, ATPLite, 2 h | AID 588492;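 active means compounds giving at least 50% protection of heart cells from peroxide-induced death in the single-dose screen, raw or plate-pattern-corrected value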;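 further: 0% = DMSO wells with peroxide and 100% = DMSO wells without peroxide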
SENP1 inh: inhibitors of human SENP1 SUMO protease catalytic domain. AID 624204. actives 0.21% (n = 360,000). recombinant SENP1 catalytic domain, CyPet-SUMO1-YPet FRET cleavage. inhibition, % at 10 µM;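 active means inhibition at least 30% at 10 µM, raw YFP signal under a set limit, fluorescence ratio 0.5 to 1.5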;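 further: 0% = enzyme with DMSO and 100% = no enzyme wells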
Target sequence (Q9P0U3 419-644 limits assumed): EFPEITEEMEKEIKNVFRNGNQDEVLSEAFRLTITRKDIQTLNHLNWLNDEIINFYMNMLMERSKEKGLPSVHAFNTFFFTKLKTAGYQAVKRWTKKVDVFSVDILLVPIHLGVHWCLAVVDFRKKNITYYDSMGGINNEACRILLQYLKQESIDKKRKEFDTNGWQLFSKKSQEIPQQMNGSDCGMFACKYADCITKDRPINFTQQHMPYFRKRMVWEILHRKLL
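Test system: hSENP1 catalytic domain, recombinant; Amount: 20 pM final SENP1 enzyme; Medium: Tris pH 8 buffer plus EDTA, NaCl, BME, BSA, NP40, catalase; Schedule: 50 min enzyme reaction, room temperature, light-protected; Technique: FRET fluorescence in CFP and YFP emission channels; Controls: no-enzyme wells low, DMSO-plus-enzyme wells high control.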
HNF4A DNA FP: change in binding of human HNF4 alpha to DNA; P41235; HNF4a-FITC DNA binding, fluorescence polarization, 1 h; activity change, % at 10 µM; actives 0.3% (n = 360,000); in the data active means activity change above about 30%, passing the limit was not always enough
Granule exo inh: blocks lytic granule exocytosis | TALL-104 LAMP-1 surface exposure, flow cytometry; cells stimulated with thapsigargin and PMA | inhibition, % at 10 µM | actives 0.66% (n = 360,000);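 active means inhibition above about 55%, limit read from the data; inconclusive means no clear call, values can overlap the other calls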
DSG3 Ab inh: blocks pemphigus antibody binding to human desmoglein-3; DSG3-coupled beads, scFv-anti-DSG3-GFP binding, flow cytometry; hits give low values; binding (percent of control), % at 10 µM; actives 0.48% (n = 310,000); P32926; AID 588358;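 active means binding more than 3 SD below its plate's average and above zero; inconclusive means below that plate limit but binding exactly zero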;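 further: hits lower antibody fragment binding to DSG3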
Active calls of the source: *. Only some compounds are listed: those with a hit (about 3% of all), similar ones and a draw of the others.

`CS(=O)(=O)c1nc(-c2ccccc2)cc(C(F)(F)F)n1` gave Myeloid diff 2 inconclusive, Cardio protect -38.3, SENP1 inh 0.4, HNF4A DNA FP 0.5 and Granule exo inh 74.4*.
Screening COCCNc1nc2c(-c3cccc(C(F)(F)F)c3)nnn2c2ccccc12 returned Myeloid diff 2 inactive, Cardio protect -17.4, SENP1 inh -21.1, HNF4A DNA FP 0.9, Granule exo inh 18.6 and DSG3 Ab inh 105.5.
For CN(CC(=O)O)S(=O)(=O)c1ccc(F)cc1 the results were Myeloid diff 2 inactive, Cardio protect 14.5, SENP1 inh 2.6, HNF4A DNA FP -2.9, Granule exo inh -3.6 and DSG3 Ab inh 100.0.
Screening O=C(COC(=O)/C(=C/c1cccs1)c1cccs1)NC(c1ccccc1)c1ccccc1 returned Myeloid diff 2 inactive, Cardio protect -7.3, SENP1 inh -11.7, HNF4A DNA FP -0.6, Granule exo inh -1.4 and DSG3 Ab inh 101.0.
`Cc1cccc(C)c1NC(=O)COC(=O)C1Cc2ccccc2CN1C(=O)c1ccccc1` (centres undefined) gave Myeloid diff 2 inactive, Cardio protect 0.6, SENP1 inh -0.2, HNF4A DNA FP -1.2, Granule exo inh -0.7 and DSG3 Ab inh 121.7.
`COc1ccc(N(CC(=O)Nc2nc3ccc(C)cc3s2)S(=O)(=O)c2c(C)nn(C)c2C)cc1` gave Myeloid diff 2 active, Cardio protect 5.5, SENP1 inh -51.4, HNF4A DNA FP -0.1, Granule exo inh -0.8 and DSG3 Ab inh 72.3.
Cc1cc(N)n(-c2nc(-c3cccnc3)nc3ccccc23)n1 was read as Myeloid diff 2 inactive, Cardio protect 86.4*, SENP1 inh 3.2, HNF4A DNA FP 1.4, Granule exo inh 0.7 and DSG3 Ab inh 86.4.
Screening CN(C)C(=O)c1cccc(-c2cc(NC=O)c3ncc(-c4ccc(F)cc4)n3c2)c1 returned Myeloid diff 2 inactive, Cardio protect 27.1, SENP1 inh -25.2, HNF4A DNA FP 0.4 and Granule exo inh 4.0.
For CCN(CC(=O)Nc1ccccc1C(F)(F)F)C(=O)c1ccc2c(=O)n3c(nc2c1)CCC3 the results were Myeloid diff 2 active, Cardio protect 6.8, SENP1 inh 2.7, HNF4A DNA FP 0.5 and Granule exo inh -4.9.
COc1cc2c(cc1OC)CN(c1nc(CN3CCCCC3)nc3sc4c(c13)CCCC4)CC2 was read as Myeloid diff 2 inactive, Cardio protect 4.1, SENP1 inh -8.8, HNF4A DNA FP 6.8 and Granule exo inh -4.9.
`COc1ccc(-n2c(SCC(=O)Nc3ccc4c(c3)OCO4)nc3ccccc3c2=O)cc1` gave Myeloid diff 2 active, Cardio protect -3.9, SENP1 inh 0.5, HNF4A DNA FP 1.6, Granule exo inh -0.9 and DSG3 Ab inh 92.8.
`CCSC1=C(C#N)C(c2ccc(OC)c(OC)c2)CC(=O)N1` (centres undefined) gave Myeloid diff 2 inactive, Cardio protect 10.9, SENP1 inh 0.9, HNF4A DNA FP 1.4 and Granule exo inh -2.5.
Screening Cc1cc[n+](CC(=O)c2cccs2)cc1 returned Myeloid diff 2 inactive, Cardio protect 8.9, SENP1 inh 1.9, HNF4A DNA FP 2.5, Granule exo inh 3.5 and DSG3 Ab inh 90.7.
CCCNC(=O)C[C@@H]1C[C@@H]2c3cc(NS(=O)(=O)c4ccc(OC)cc4)ccc3O[C@@H]2[C@@H](CO)O1 was read as Myeloid diff 2 inactive, Cardio protect 8.3, SENP1 inh 0.7, HNF4A DNA FP -1.5, Granule exo inh -0.1 and DSG3 Ab inh 105.1.
For Nc1ccc(C(=O)N/N=C/c2ccc(N3CCOCC3)s2)cc1 the results were Myeloid diff 2 inactive, Cardio protect 0.3, SENP1 inh -39.5, HNF4A DNA FP 3.0, Granule exo inh -2.7 and DSG3 Ab inh 96.8.
Screening CS(=O)(=O)Nc1ccccc1C(=O)Nc1ccc2c(c1)OCCO2 returned Myeloid diff 2 active, Cardio protect -4.3, SENP1 inh 0.7, HNF4A DNA FP -3.4, Granule exo inh 0.2 and DSG3 Ab inh 101.0.
`Nc1[nH]n(-c2ccccc2)c(=O)c1N=Nc1ccc2ncsc2c1` gave Myeloid diff 2 inactive, Cardio protect 46.8, SENP1 inh 4.8, HNF4A DNA FP -3.2, Granule exo inh -1.7 and DSG3 Ab inh 98.1.
Cc1nc(N2N=C(c3ccc(Cl)cc3)CC2c2ccco2)sc1C(=O)N(C)C (centres undefined) was read as Myeloid diff 2 active, Cardio protect -1.1, SENP1 inh -74.8, HNF4A DNA FP -0.6, Granule exo inh -1.5 and DSG3 Ab inh 97.9.
COC(=O)COc1cc(OCC(=O)OC)c2c(-c3ccccc3)cc(=O)oc2c1 was read as Myeloid diff 2 inactive, Cardio protect 8.2, SENP1 inh 0.3, HNF4A DNA FP 0.5, Granule exo inh 8.0 and DSG3 Ab inh 98.3.
Screening COc1cc2nc(NCC3CCCO3)n3nc(-c4cccnc4)nc3c2cc1OC (centres undefined) returned Myeloid diff 2 inactive, Cardio protect 90.7*, SENP1 inh 3.6, HNF4A DNA FP -4.0, Granule exo inh 4.2 and DSG3 Ab inh 95.9.
CCCCCCCCCCOC(=O)Cn1c(COc2cccc(C)c2)[n+](C)c2ccccc21 was read as Myeloid diff 2 inactive, Cardio protect -21.9, SENP1 inh 0.6, HNF4A DNA FP 3.5, Granule exo inh 74.4* and DSG3 Ab inh 117.5.
Screening COc1ccccc1NC(=O)COc1ccc(C(=O)OCC(=O)NC(C)(C)C)cc1OC returned Myeloid diff 2 inactive, Cardio protect 58.8*, SENP1 inh 0.7, HNF4A DNA FP -3.1, Granule exo inh 6.1 and DSG3 Ab inh 96.9.
`C=CC[C@H](CC(=O)OC(C)(C)C)C(=O)OC[C@H]1CCCN1C(=O)[C@H](CC=C)CC(=O)NCCO` gave Myeloid diff 2 inactive, Cardio protect 7.4, SENP1 inh -0.1, HNF4A DNA FP 0.9, Granule exo inh -6.0 and DSG3 Ab inh 100.5.
O=C(NCc1cc(C(F)(F)F)ccc1Cl)c1cccc2c1C(=O)c1ccc(N3CCC(N4CCCCC4)CC3)cc1S2(=O)=O was read as Myeloid diff 2 active, Cardio protect -33.5, SENP1 inh -29.2, HNF4A DNA FP 139.6* and Granule exo inh 30.0.
O=C(CSC1=Nc2ccccc2C2CC=NN12)Nc1ccc(F)cc1Cl (centres undefined) was read as Myeloid diff 2 inactive, Cardio protect -7.8, SENP1 inh -6.4, HNF4A DNA FP -3.2, Granule exo inh 9.2 and DSG3 Ab inh 29.8*.
Screening C[N+](C)=C1SCC(C)(/C=N/O)S1 (centres undefined) returned Myeloid diff 2 inactive, Cardio protect -4.3, SENP1 inh 0.4, HNF4A DNA FP 1.6 and Granule exo inh 107.5*.
Screening CC(=O)Nc1ccc(C(=O)N/N=C/c2ccccc2OC(=O)c2ccc(Cl)cc2)cc1 returned Myeloid diff 2 inactive, Cardio protect 56.1*, SENP1 inh -0.6, HNF4A DNA FP 1.3, Granule exo inh 0.3 and DSG3 Ab inh 109.6.
